The text below walks through data of ChEMBL document CHEMBL1135551, “N-Acylvanillamides: development of an expeditious synthesis and discovery of new acyl templates for powerful activation of the vanilloid receptor” (J Med Chem, 2002).

The target of assay [1] is T1, Transient receptor potential cation channel subfamily V member 1 (Homo sapiens, UniProt Q8NER1). As to the kind of experiment: Percent absolute effect obtained with ionomycin, measured by the entry of [Ca2+] into human embryonic kidney HEK293 cells overexpressing hVR1. The class given is functional, cell-based. In short, it runs like this: (§1)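 HEK-293 cells overexpressing human VR1, grown in MEM with nonessential amino acids, 10% FCS, 0.2 mM glutamine at 37 °C; plated on poly-L-lysine a day before. Cells loaded 2 h at 25 °C with 4 µM Fluo-3 methyl ester, washed, trypsinized, suspended in Tyrode pH 7.4 without BSA.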

Assay [2] concerns the target T1, Transient receptor potential cation channel subfamily V member 1. The assay is described as follows: Concentration necessary to induce a relative half-maximal response measured by the entry of [Ca2+] into human embryonic kidney HEK293 cells overexpressing the human VR1. The format is functional, cell-based. Put shortly:
as §1

T1 sequence (Q8NER1 whole entry): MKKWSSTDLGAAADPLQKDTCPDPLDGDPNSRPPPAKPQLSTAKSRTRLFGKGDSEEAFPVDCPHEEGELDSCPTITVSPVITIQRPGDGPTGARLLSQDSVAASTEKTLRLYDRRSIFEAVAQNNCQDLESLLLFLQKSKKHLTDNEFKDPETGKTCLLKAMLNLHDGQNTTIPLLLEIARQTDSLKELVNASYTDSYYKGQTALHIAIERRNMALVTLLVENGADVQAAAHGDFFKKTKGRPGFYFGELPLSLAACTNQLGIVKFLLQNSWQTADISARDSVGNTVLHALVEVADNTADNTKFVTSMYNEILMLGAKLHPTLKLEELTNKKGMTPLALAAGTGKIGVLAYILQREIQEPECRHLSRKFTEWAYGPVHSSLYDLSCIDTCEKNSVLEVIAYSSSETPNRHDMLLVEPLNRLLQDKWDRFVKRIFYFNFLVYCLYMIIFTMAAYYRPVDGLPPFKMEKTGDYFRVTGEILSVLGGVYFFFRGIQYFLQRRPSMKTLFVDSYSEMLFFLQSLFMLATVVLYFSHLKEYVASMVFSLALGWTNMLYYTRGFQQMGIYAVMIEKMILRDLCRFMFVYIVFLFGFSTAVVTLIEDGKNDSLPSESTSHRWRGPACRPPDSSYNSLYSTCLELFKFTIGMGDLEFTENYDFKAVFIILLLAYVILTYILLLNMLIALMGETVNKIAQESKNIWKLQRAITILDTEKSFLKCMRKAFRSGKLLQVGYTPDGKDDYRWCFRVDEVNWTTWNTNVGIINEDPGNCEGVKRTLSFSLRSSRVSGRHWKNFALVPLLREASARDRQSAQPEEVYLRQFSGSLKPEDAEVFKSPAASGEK

As for `C/C=C/C=C/C(=O)NCc1ccc(O)c(OC)c1`, the Response in assay [1] is 34.6%.
A word on the EC50: it is the concentration needed to bring the measured effect to its halfway point. Lower therefore signals a more potent agent. As for `COc1cc(CNC(=O)C2CC2(C)CCCC(C)CCCC(C)CCCC(C)C)ccc1O` (configuration not stated), the Response in assay [1] turned out to be 91.2%. Further, the EC50 in assay [2] was 2.51 nM.
In turn, `COc1cc(CNC(=O)CC[C@H](C)[C@@H]2CC[C@H]3[C@@H]4[C@@H](O)C[C@H]5C[C@@H](O)CC[C@@]5(C)[C@H]4C[C@@H](O)[C@]32C)ccc1O` displayed a Response in assay [1] of 5.8%.
Still for that read-out and setting: as for `COc1cc(CNC(=O)[C@@]2(C)CCC[C@@]3(C)[C@H]2CC=C2C=C(C(C)C)CC[C@@H]23)ccc1O`, the figure is 37.5%.
As to `COc1cc(CNC(=O)CCCCCCCCCCCCCCCCCCC(=O)NCc2ccc(O)c(OC)c2)ccc1O`, the Response in assay [1] came to 83.4%. In addition, it took 501 nM to reach a half-maximal effect in assay [2] (EC50).
Compound `COc1cc(CNC(=O)CCCC/C=C/C(C)C)ccc1O` yielded a Response in assay [1] of 65.4%.
Consider `CCCCCCCC/C=C\CCCCCCCC(=O)NCc1ccc(O)c(OC)c1` [OLVANIL], for which the Response in assay [1] worked out at 67.2%. It took 0.501 nM to reach a half-maximal effect in assay [2] (EC50).
`COc1cc(CNC(=O)CCCCCCCC/C=C/CCCCCCCCC(=O)NCc2ccc(O)c(OC)c2)ccc1O` had a Response in assay [1] of 85.7%. The concentration giving a half-maximal response (EC50) in assay [2] is 1.58 nM.
Turning to `COc1cc(CNC(=O)C2C(C(=O)NCc3ccc(O)c(OC)c3)[C@H]3C=C[C@@H]2C3)ccc1O` (stereo in doubt; trans), the Response in assay [1] was 37.2%.
In assay [1], `COc1cc(CNC(=O)/C=C(\C)CCC[C@H](C)CCC[C@H](C)CCCC(C)C)ccc1O` registered a Response of 85%. The EC50 in assay [2] is 2 nM.
As to `COc1cc(CNC(=O)[C@]23CC[C@@H](C)[C@H](C)[C@H]2C2=CC[C@@H]4[C@@]5(C)CC[C@H](O)C(C)(C)[C@@H]5CC[C@@]4(C)[C@]2(C)CC3)ccc1O`, the Response in assay [1] worked out at 14.3%.
With `CCCCCCCC[C@H]1C[C@H]1CCCCCCCCCCCC(=O)NCc1ccc(O)c(OC)c1`, the Response in assay [1] turned out to be 91%. This compound showed an EC50 in assay [2] of 79.4 nM.
The matching figures for `COc1cc(CNC(=O)/C=C(C)/C=C/C=C(C)/C=C/C2=C(C)CCCC2(C)C)ccc1O`: 92.6% and 3.98 nM.
The compound `COc1cc(CNC(=O)C2C(C(=O)NCc3ccc(O)c(OC)c3)[C@H]3C=C[C@@H]2C3)ccc1O` (stereo in doubt; cis) displayed a Response in assay [1] of 16.4%.
Regarding `CCCCCCCCCCCCCCCCCC(=O)NCc1ccc(O)c(OC)c1`, the Response in assay [1] came to 32.4%.
Compound `C=C(C(=O)NCc1ccc(O)c(OC)c1)[C@H]1CC[C@]2(C)CCC[C@](C)(O)[C@H]2C1` registered a Response in assay [1] of 78.9%. The same compound showed a concentration giving a half-maximal response (EC50) in assay [2] of 200 nM.
The matching figures for `COc1cc(CNC(=O)CCCCCCCCC2CC2)ccc1O`: 96.2% and 3.16 nM.
For `CCCCCCC(=O)CCCCCCCCCCC(=O)NCc1ccc(O)c(OC)c1` the same measures were 67% and 6.31 nM.
Compound `COc1cc(CNC(=O)/C=C(\C)CCC=C(C)C)ccc1O` displayed a Response in assay [1] of 70.9%. Further, the half-maximal effective concentration (EC50) in assay [2] is 39.8 nM.
For `CCCCCC[C@@H](O)C/C=C\CCCCCCCC(=O)NCc1ccc(O)c(OC)c1` the same measures were 85% and 3.16 nM.
Take `CCCCCCCC[C@@H]1C[C@@H]1CCCCCCCC(=O)NCc1ccc(O)c(OC)c1`: in assay [1], the Response came out at 86.7%. The compound also showed a half-maximal effective concentration (EC50) in assay [2] of 1.26 nM.
The matching figures for `COc1cc(CNC(=O)/C=C(\C)CC/C=C(\C)CCC=C(C)C)ccc1O`: 79.9% and 0.501 nM.
`CCCCCC[C@H](C/C=C\CCCCCCCC(=O)NCc1ccc(O)c(OC)c1)OC(C)=O`: the Response in assay [1] turned out to be 93.5%.
On to `C=CCCCCCCCCC(=O)NCc1ccc(O)c(OC)c1`, for which the Response in assay [1] came out at 85%. For the same compound, the midpoint of the response in assay [2], the EC50, lay at 2 nM.
The matching figures for `CCCCCCCCC#CCCCCCCCC(=O)NCc1ccc(O)c(OC)c1`: 73.7% and 12.6 nM.
The matching figures for `C=C(C)[C@@H]1CC[C@]2(C(=O)NCc3ccc(O)c(OC)c3)CC[C@]3(C)[C@H](CC[C@@H]4[C@@]5(C)CC[C@H](O)C(C)(C)[C@@H]5CC[C@]43C)[C@@H]12`: 88.6% and 126 nM.
Compound `CCCCCC[C@@H](O)CCCCCCCCCCC(=O)NCc1ccc(O)c(OC)c1` displayed a Response in assay [1] of 69.7%. This compound had an EC50 in assay [2] of 5.01 nM.
The matching figures for `CCCCCCCC/C=C\CCCCCCCCCCC(=O)NCc1ccc(O)c(OC)c1`: 91.4% and 3.16 nM.
`CCCCCC/C=C/C#CCCCCCCCC(=O)NCc1ccc(O)c(OC)c1` had a Response in assay [1] of 70.7%. For the same compound, in assay [2], a half-maximal response (EC50) required 1.26 nM.
In assay [1], `C=C(C)[C@H]1CC=C(C(=O)NCc2ccc(O)c(OC)c2)CC1` showed a Response of 74.5%. The compound also showed a concentration for a half-maximal effect (EC50) in assay [2] of 794 nM.
Turning to `CCCCC/C=C\C/C=C\C/C=C\C/C=C\CCCC(=O)NCc1ccc(O)c(OC)c1`, the Response in assay [1] was determined as 74.8%. This compound also gave an EC50 in assay [2] of 0.501 nM.
For the compound `CCCCCC[C@@H](O)CC1CC1CCCCCCCC(=O)NCc1ccc(O)c(OC)c1` (some centres not stated), the Response in assay [1] came out at 98%. This compound gave an EC50 in assay [2] of 5.01 nM.
`COc1cc(CNC(=O)[C@H]2[C@@H](C=C(C)C)C2(C)C)ccc1O`: the Response in assay [1] worked out at 85%. The compound further showed a concentration for a half-maximal effect (EC50) in assay [2] of 200 nM.
